# ChEMBL document CHEMBL4513216, “Probing the Open Global Health Chemical Diversity Library for Multistage-Active Starting Points for Next-Generation Antimalarials” (ACS Infect Dis, 2020)
# Experiment: Toxicity liver stage against HepG2, at 10uM
# Format: cell-based
# Parameters: test concentration 10 uM, cell line HepG2-A16-CD81EGFP
# Details: human, HepG2-A16-CD81EGFP cells; read-out: INHIBITION
# Summary of the method: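 Uninfected HepG2-A16-CD81EGFP cells, 3 × 10^3 per well, 1536-well, plated on prespotted compound at 10 μM final, parasite-free screening media added to match infected plates; puromycin 10 μM positive, DMSO 0.5% negative; run in parallel with 48 h PbLuc assay at 37 °C, 5% CO2; viability by CellTiter-Glo luminescence, normalized to controls.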
compound,measurement,value
Cc1ccccc1CN1CCC[C@H]1c1nc(-c2cncnc2N)no1,cytotoxicity at 10 µM,-0.921%
COc1coc(C(=O)Nc2nc(-c3ccncc3)cs2)cc1=O,cytotoxicity at 10 µM,-7.97%
CCc1ccc(S(=O)(=O)N2CC3(COC(C)(C)OC3)C2)s1,cytotoxicity at 10 µM,5.76%
O=C1[C@H]2CN(c3ncc(F)cn3)C[C@H]2CN1CC1CC1,cytotoxicity at 10 µM,6.19%
Cc1nnc([C@@H]2CCO[C@@H]3CCN(C(=O)Cc4ccsc4)C[C@@H]32)o1,cytotoxicity at 10 µM,9.43%
Cn1cc(CN2CCCC3(CCN(Cc4ccncc4)C3=O)C2)cn1 (stereo unspecified),cytotoxicity at 10 µM,8.68%
Cc1ccc(C(=O)N2CCN3C[C@H](Oc4cncnc4)C[C@H]3C2)cn1,cytotoxicity at 10 µM,5.01%
COCCNC(=O)C(C)n1nc(-c2ccco2)cc(N)c1=O (stereo unspecified),cytotoxicity at 10 µM,2.62%
CCN(CC)S(=O)(=O)N1CCCC(c2ncc3c(n2)CCN(C)C3)C1 (stereo unspecified),cytotoxicity at 10 µM,3.77%
COc1cccc([C@@]2(O)CC[C@@H]3CN(C(=O)c4ccn(C)n4)C[C@@H]32)c1,cytotoxicity at 10 µM,2%
c1cc(CN2CCCCC2c2ccc(Nc3cnccn3)nc2)ccn1 (stereo unspecified),cytotoxicity at 10 µM,7.38%
CC(=O)N1CCCC(c2ccnc(Nc3cnccn3)n2)C1 (stereo unspecified),cytotoxicity at 10 µM,-12.5%
C=Cn1ncc(CN2C[C@@H]3C[C@@H](O)CN3C[C@@H]2Cc2ccccc2)c1C,cytotoxicity at 10 µM,4.02%
CC(=O)NCCNC(=O)Nc1cc(C(C)(C)C)sc1C#N,cytotoxicity at 10 µM,0.665%
COC(=O)c1ccoc1CN(C1CC1)C1CCS(=O)(=O)C1 (stereo unspecified),cytotoxicity at 10 µM,2.22%
CS(=O)(=O)c1ccc(CNC(=O)NCc2cc[nH]n2)cc1,cytotoxicity at 10 µM,1.22%
Cc1cc(CN(CC(N)=O)CC(C)C)on1,cytotoxicity at 10 µM,6.36%
Cc1ccccc1CN(C)C(C(N)=O)c1ccccc1 (stereo unspecified),cytotoxicity at 10 µM,13.1%
CC1CCC(O)(Cn2ncnc2-c2cccc(C#N)c2)CC1 (stereo unspecified),cytotoxicity at 10 µM,0.775%
O=C(CCC1CCCCO1)NCc1cnn(-c2ccc(F)cc2F)c1 (stereo unspecified),cytotoxicity at 10 µM,-11.4%
O=C(NCCN1CCOCC1)c1ccc(OCc2ccccc2)nc1,cytotoxicity at 10 µM,-5.97%
O=C(OC1CCC1)c1ncccc1C(F)(F)F,cytotoxicity at 10 µM,10.6%
CN(Cc1ccc2c(c1)OCO2)C(=O)c1ccc(=O)n(C)c1,cytotoxicity at 10 µM,-9.17%
CCCC(NC(=O)c1ccccc1Br)c1nnn[nH]1 (stereo unspecified),cytotoxicity at 10 µM,-1.8%
CCn1ncc2c1CCCC2NCc1csc(C(C)C)n1 (stereo unspecified),cytotoxicity at 10 µM,-1.69%
Cc1ccc(O)c(CNCC(C)c2nc3ccccc3o2)n1 (stereo unspecified),cytotoxicity at 10 µM,-1.74%
CC(C)Nc1ncccc1C(=O)NCc1ccnn1C,cytotoxicity at 10 µM,-5.87%
CCCN(C(=O)c1ocnc1C)C1CCCN(Cc2ccccc2)C1 (stereo unspecified),cytotoxicity at 10 µM,-7.79%
CN1CCN(CCCN(C)S(=O)(=O)C2CCCCC2)CC1,cytotoxicity at 10 µM,-9.46%
Cc1cc(=O)[nH]cc1C(=O)N1CCN(C)c2ccccc2C1,cytotoxicity at 10 µM,-10.1%
Cc1nc(CN(C)C2CCN(Cc3nc4c(F)cccc4[nH]3)C2)no1 (stereo unspecified),cytotoxicity at 10 µM,-4.09%
Cc1cnn(CC(C)NCc2c(C)nn(Cc3ccccc3)c2C)c1 (stereo unspecified),cytotoxicity at 10 µM,-4.66%
Cc1cnn(CC2CCCN2Cc2cc(=O)n3cccc(C)c3n2)c1 (stereo unspecified),cytotoxicity at 10 µM,0.442%
CN(C)CC(=O)N1CCc2sc(C(=O)N3CCOCC3)cc21,cytotoxicity at 10 µM,-99.4%
CC(=O)N1CCC2(CC1)c1ncc(-c3ccccc3)n1CCN2C,cytotoxicity at 10 µM,-104%
O=C(c1ccco1)N1CCC2(CCCN(c3ncc(F)cn3)C2)C1 (stereo unspecified),cytotoxicity at 10 µM,-88.4%
CN1CCN(Cc2cnc3n2CCN(C(=O)c2ccncc2)C3)CC1,cytotoxicity at 10 µM,-73.8%
CCOCC1CN(C(=O)Cc2ccccn2)Cc2c1cnn2CC (stereo unspecified),cytotoxicity at 10 µM,-69.3%
Cc1ccsc1C(Cn1ccnc1-c1ccccc1C(=O)O)N(C)C (stereo unspecified),cytotoxicity at 10 µM,-2.86%
CCc1ccccc1OCCN1CCC(NS(C)(=O)=O)CC1,cytotoxicity at 10 µM,-20.4%
O=C(c1c[nH]cn1)N1CCC(n2cc(-c3ccsc3)nn2)CC1,cytotoxicity at 10 µM,-14.3%
COCc1noc(-c2ccc(N3CCCC3c3nccs3)nc2)n1 (stereo unspecified),cytotoxicity at 10 µM,7.12%
NCCO[C@H]1C[C@@H](O)C12CCN(C1Cc3ccccc3C1)CC2,cytotoxicity at 10 µM,20.7%
Nc1ncccc1CN1C[C@H]2OC(=O)N(Cc3ccccn3)[C@H]2C1,cytotoxicity at 10 µM,13.9%
COCCCN1C(=O)CC[C@H]2CN(c3ccc(C(N)=O)cn3)CC[C@H]21,cytotoxicity at 10 µM,5.03%
CCC[C@@H]1CN(S(=O)(=O)c2ccc(OC)c(OC)c2)C[C@H]1NC(C)=O,cytotoxicity at 10 µM,3.06%
CCc1cc(C(=O)NCC2CCN(Cc3ccncc3)CC2)on1,cytotoxicity at 10 µM,10.4%
CN(CCCN1CCCC1)[C@@H]1c2ccccc2C2(CCNCC2)[C@H]1O,cytotoxicity at 10 µM,-3.99%
Cc1ccc(-n2c(COC(C)C)n[nH]c2=O)cc1,cytotoxicity at 10 µM,9.47%
CN(C)Cc1nnc(C2CCCN(c3nccc4ccccc34)C2)n1C (stereo unspecified),cytotoxicity at 10 µM,-0.928%
CCN(CC)C(=O)c1ccc(Cl)c(NC(=O)c2cc(C(C)C)on2)c1,cytotoxicity at 10 µM,6.9%
CCN(C)C[C@@H]1CN(Cc2cccc(Cl)c2)C[C@@H]1CO,cytotoxicity at 10 µM,2.45%
COc1cccc(S(=O)(=O)N2CCN(C)[C@@H]3CS(=O)(=O)C[C@@H]32)c1,cytotoxicity at 10 µM,-9.6%
Cc1cc(C(F)(F)F)nc(CCNC(C)Cn2ccnc2)n1 (stereo unspecified),cytotoxicity at 10 µM,4.21%
CC(=O)N[C@@H]1CN(Cc2ccccc2C(=O)O)C[C@H]1C(C)C,cytotoxicity at 10 µM,3.15%
CC(C)n1cnnc1CN(C)C(=O)c1cc(COc2ccccc2)[nH]n1,cytotoxicity at 10 µM,4.58%
CNc1ncc(CN(C)c2nccc(CCC(F)(F)F)n2)cn1,cytotoxicity at 10 µM,-16.3%
O=C(O)C1(Cc2ccccc2Cl)CCN(c2ncnc3[nH]ccc23)CC1,cytotoxicity at 10 µM,11%
Cc1ccnc(CC(C)N(C)Cc2ccc3c(c2)CCO3)c1 (stereo unspecified),cytotoxicity at 10 µM,1.63%
CN1CC2(CCN(Cc3cccc(C#N)c3)CC2)CC1=O,cytotoxicity at 10 µM,-0.145%
Cc1ccc(C(=O)N2C[C@@H](C(=O)O)[C@H](c3ccncc3)C2)cc1F,cytotoxicity at 10 µM,-11.2%
Cc1cc(-n2cccn2)ccc1CN1C[C@@H](CN(C)C)[C@@H](CO)C1,cytotoxicity at 10 µM,-9.4%
COc1ccc(C(=O)C2CCCN(Cc3ccc(C)o3)C2)c(OC)c1 (stereo unspecified),cytotoxicity at 10 µM,1.17%
Cc1nc(O)c2nnn(C[C@H]3CCCN3C(=O)c3cccc(F)c3)c2n1,cytotoxicity at 10 µM,-0.00161%
Cc1ncccc1O[C@H]1CCN(C(=O)Cc2cccs2)CC[C@@H]1O,cytotoxicity at 10 µM,5.92%
COCc1cccc(CNC(=O)c2c(C)noc2C(C)C)c1,cytotoxicity at 10 µM,0.153%
O=C(CN1CCCC1Cn1cncn1)NCCOc1ccc(F)cc1 (stereo unspecified),cytotoxicity at 10 µM,-3.56%
CC(C)Oc1ncccc1CNC(=O)NC1CCOc2ccccc21 (stereo unspecified),cytotoxicity at 10 µM,-3.16%
Cc1c(C(=O)N2CCCC2c2cnn(C)c2)cnn1-c1ccccc1 (stereo unspecified),cytotoxicity at 10 µM,-23.7%
CC(C)(NCC(=O)NC(=O)NC1CC1)c1ccc2c(c1)OCO2,cytotoxicity at 10 µM,-1.27%
Brc1cccc(-c2noc(CN3CCOCC3)n2)c1,cytotoxicity at 10 µM,-15.2%
CC(C)Sc1ncccc1C(=O)NCc1ccoc1,cytotoxicity at 10 µM,-0.945%
CCN(c1cc(C)cc(C)c1)S(=O)(=O)c1cc(C(=O)O)cs1,cytotoxicity at 10 µM,-1.92%
Cc1nc(CN2CCN(C(=O)c3ccnc(N(C)C)c3)CC2)cs1,cytotoxicity at 10 µM,1.42%
Cc1nn(C)c(N2CCOCC2)c1CNCc1ccc(C(C)O)cc1 (stereo unspecified),cytotoxicity at 10 µM,-4.93%
Cc1ncsc1C(=O)NC1CCN(CC(=O)N(C)C(C)(C)C#N)CC1,cytotoxicity at 10 µM,-3.88%
Cc1nc2ccnn2c(C)c1CCC(=O)N1CCC(C(N)=O)CC1,cytotoxicity at 10 µM,-9.26%
CC(N(C)Cc1nc2c(cnn2C)c(=O)[nH]1)C(C)(C)C (stereo unspecified),cytotoxicity at 10 µM,-3.09%
CN(Cc1nnc(C2CC2)n1C)C1CCN(Cc2ccon2)C1 (stereo unspecified),cytotoxicity at 10 µM,-9.04%
Cc1noc(CN(Cc2ccc3c(c2)OCO3)C2CCCC2)n1,cytotoxicity at 10 µM,-5.28%
O=C(Cc1cn2ccsc2n1)N1CCCC(n2cncn2)C1 (stereo unspecified),cytotoxicity at 10 µM,-5.97%
N#Cc1ccc(C(=O)NCCCNc2ccc(C(F)(F)F)cn2)cc1,cytotoxicity at 10 µM,-4.53%
Cc1ccc(CC(=O)N2CCN(CC(O)c3ccccc3)CC2)cn1 (stereo unspecified),cytotoxicity at 10 µM,-10.9%
Cc1[nH]ncc1C(=O)N1CCCC(n2cncn2)C1 (stereo unspecified),cytotoxicity at 10 µM,7.75%
Cc1cc(C)n(CCCn2cncc2-c2ccc3c(c2)CC(C)N3C)n1 (stereo unspecified),cytotoxicity at 10 µM,0.94%
Cc1csc(C(Cc2ccsc2)NC(=O)CN(C)Cc2cccnc2)n1 (stereo unspecified),cytotoxicity at 10 µM,0.471%
Cc1cnnn1Cc1nnn2c1CN(Cc1ccccn1)CCC2,cytotoxicity at 10 µM,9.73%
COCc1cnc2n1CCN(C1CCC1)C2C (stereo unspecified),cytotoxicity at 10 µM,4.77%
Fc1cnc(N2C[C@@H]3COC[C@]3(COc3ccccn3)C2)nc1,cytotoxicity at 10 µM,-5.43%
CN(C)C(=O)CO[C@H]1CN(Cc2cccc(F)c2)[C@@H]2CCCO[C@H]12,cytotoxicity at 10 µM,-2.76%
CN1CCO[C@@H]2CN(C(=O)c3ccc4[nH]ccc4c3)CC[C@@H]2C1,cytotoxicity at 10 µM,-108%
O=C(c1cscn1)N1CC[C@]2(C[C@@H](OCCN3CCCC3)CO2)C1,cytotoxicity at 10 µM,0.462%
CN1C(=O)CC(c2cnn(C)c2)C12CCN(C(=O)c1ccncc1)CC2 (stereo unspecified),cytotoxicity at 10 µM,-84.4%
Cc1ccccc1CN1C[C@@H](C(=O)N2CCCCO2)C[C@H]2OCC[C@H]21,cytotoxicity at 10 µM,-68.5%
CN(C)C(=O)[C@@H]1CCO[C@@H]2CCN(CCOCc3ccccc3)C[C@H]21,cytotoxicity at 10 µM,-0.902%
Cc1ccc(N2C[C@H](C(=O)NCC3CC3)[C@@H]3CCO[C@@H]3C2)nn1,cytotoxicity at 10 µM,-67.6%
Fc1ccc(CN2CCC3(CC2)CCN(Cc2nccs2)CC3)cc1,cytotoxicity at 10 µM,4.92%
COCCN1CCc2cc(C(=O)O)c(-c3ccoc3)nc2CC1,cytotoxicity at 10 µM,-75.6%
Cc1nc[nH]c1CN1C[C@@H]2OCCN(c3ncccn3)[C@@H]2C1,cytotoxicity at 10 µM,-70.4%
Cc1ccc(CN2CCOC3(COCCN(C(C)C)C3)C2)o1 (stereo unspecified),cytotoxicity at 10 µM,-107%
Cc1noc(C)c1CN1CCc2ncnc(-c3cnn(C)c3)c2CC1,cytotoxicity at 10 µM,-98.4%
Cc1cnc(C(=O)N2Cc3ncn(C)c3C(COCC(C)C)C2)cn1 (stereo unspecified),cytotoxicity at 10 µM,-112%
CCn1ncc2c1C(COC)N(C(=O)CCc1ccccc1)CC2 (stereo unspecified),cytotoxicity at 10 µM,-96.8%
Cc1ccc(CN2CCCn3c(nc(CN4CCCC4)cc3=O)C2)s1,cytotoxicity at 10 µM,-0.207%
Cc1nc(CN2C[C@@H]3COC[C@]3(COCC(=O)N(C)C)C2)cs1,cytotoxicity at 10 µM,1.41%
CCOCCC(=O)N1C[C@@H]2CC[C@H]1CN(c1ncccn1)C2,cytotoxicity at 10 µM,2.53%
